# Bioassay records deposited in PubChem BioAssay by The Scripps Research Institute Molecular Screening Center.
# PRMT1 FP inh: blocks human protein arginine methyltransferase 1; Q99873; recombinant PRMT1, activity-based probe fluorescence polarization; inhibition, % at 2.79 µM; 370,000 tested, 1.3% active; AID 652257;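 active = inhibition above about 21% made by adding two undisclosed values, limit read from the data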
# TCR-CD3 inh: inhibitors of human TCR-CD3 interaction; TAMRA-labeled TCR probe fluorescence, biochemical; inhibition, % at 9.4 µM; AID 651800; 360,000 tested, 0.37% active;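 note: recombinant mutant TCR 2C K166C tagged with TAMRA read by polarization; 0% = receptor in buffer alone and 100% = receptor with positive control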
# mABHD4 FP: inhibits mouse alpha/beta hydrolase domain 4; 370,000 tested, 0.54% active; inhibition, % at 8.92 µM; Q8VD66; purified mABHD4, FP-Rh probe fluorescence polarization; AID 720543;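 active = inhibition exceeding the mean over every tested compound plus 3 SD, cut at about 30% in these data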;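 note: 0% = plate median of compound wells and 100% = S159A mutant with DMSO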
# Target sequence (Q8VD66 whole entry, looked up, the tested form may be a part): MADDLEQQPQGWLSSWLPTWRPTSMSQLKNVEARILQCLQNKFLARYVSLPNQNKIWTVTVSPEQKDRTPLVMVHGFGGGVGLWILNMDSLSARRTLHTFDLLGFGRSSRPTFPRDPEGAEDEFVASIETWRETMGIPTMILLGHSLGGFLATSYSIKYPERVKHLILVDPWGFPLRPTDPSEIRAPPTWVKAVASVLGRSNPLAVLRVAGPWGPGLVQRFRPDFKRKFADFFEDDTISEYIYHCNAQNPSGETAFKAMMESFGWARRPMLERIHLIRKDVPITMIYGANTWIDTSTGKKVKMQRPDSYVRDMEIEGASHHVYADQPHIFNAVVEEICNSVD
#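 Doses – 8.92 µM, single dose · Material – wild-type mouse ABHD4 protein · Replication – single well per compound (singlicate) · Measure – percent inhibition of probe binding, normalized to plate controls · Schedule – 45 min compound pre-incubation plus 60 min probe step, 25 °C · Detection – fluorescence polarization with parallel and perpendicular emission, 525/598 nm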
# SIAE primary: inhibitors of human sialic acid acetylesterase SIAE | SIAE FP-Rh probe binding, fluorescence polarization | 370,000 tested, 0.69% active | inhibition, % at 9.66 µM | Q9HAT2;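 active = inhibition above a cutoff: mean of compounds within the control limits plus 3 SD of those, cut at about 17% in these data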;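 note: 0% = plate median of compound wells and 100% = probe without SIAE protein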
# HTRA1 inhibitor: blocks human HTRA1 serine peptidase. Q92743. recombinant HTRA1, FP-rhodamine activity-based probe, fluorescence polarization. inhibition, % at 5.96 µM. 340,000 tested, 0.5% active. AID 504803; in the data active = inhibition above about 36%;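 note: 0% = enzyme with DMSO and 100% = wells lacking enzyme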
# BSA TAMRA ctr: counter-screen for TCR-CD3 interaction inhibitors: BSA probe; shares compounds with TCR-CD3 inh; TAMRA-labeled BSA probe fluorescence counterscreen; inhibition, % at 9.4 µM; 1,200 tested, 10% active; AID 652035; in the data active = inhibition above about 23%;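 note: 0% = buffer low control and 100% = reference high control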
# TCR-CD3 inh conf: confirmation of human TCR-CD3 interaction inhibitors. shares compounds with TCR-CD3 inh. TAMRA-labeled TCR probe fluorescence binding assay. inhibition, % at 9.4 µM. 1,200 tested, 48% active. AID 652036
# PRMT1 confirm: confirmation of human PRMT1 inhibitors; AID 687036; shares compounds with PRMT1 FP inh; recombinant His-PRMT1, activity-based probe fluorescence polarization; inhibition, % at 2.79 µM; 3,300 tested, 42% active;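 active = mean inhibition across replicates above the hit cutoff derived for the earlier primary screen, cut at about 22% in these data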
# mABHD4 conf: ABHD4 (mouse) inhibition, FP confirmation; shares compounds with mABHD4 FP; purified mABHD4, FP-Rh probe fluorescence polarization; inhibition, % at 8.92 µM; 1,800 tested, 55% active;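 active = mean inhibition across replicates above the hit cutoff set in the primary screen, cut at about 30% in these data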;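 note: 0% = wild-type ABHD4 with DMSO and 100% = catalytically dead S159A mutant with DMSO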
# SIAE confirm: human SIAE inhibition, confirmation; SIAE FP-Rh activity-based probe, fluorescence polarization; shares compounds with SIAE primary; 2,300 tested, 13% active; AID 1117263; inhibition, % at 9.66 µM;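 active = mean inhibition of the replicates above the hit cutoff set in the primary screen, cut at about 17% in these data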;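 note: 0% = SIAE with DMSO and probe and 100% = probe without SIAE; inhibitors lower polarization as more probe stays unbound to SIAE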
# * marks the source's active call; other numbers are inactive results; . = not tested or not shown. The list is not random: actives were taken first. Their share in the collection is about 2.6%. Cut-off read from the data, not from the text of the source, unless noted: active = inhibition above about 19%; inactive = the rest.
SMILES,PRMT1 FP inh,TCR-CD3 inh,mABHD4 FP,SIAE primary,HTRA1 inhibitor,PRMT1 confirm,others
COCc1cc(N2CCN(C(=O)OC(C)(C)C)C[C@@H]2C)ccc1N1CC[C@H](O)C1,58*,6,35*,9,.,7,mABHD4 conf=14
O=c1cc(-c2ccccc2)ss1,21,-8,0,1,-2,.,
Oc1ccc(/C=N/NC(=S)Nc2cccnc2)c(O)c1O,67*,83*,41*,53*,36,88*,BSA TAMRA ctr=-12;TCR-CD3 inh conf=56*;mABHD4 conf=68*
Cc1cc(=O)n2[nH]c(-c3ccsc3-n3c(C)ccc3C)cc2n1,15,16,13,-5,30,.,
C#CCNC(=O)C[C@@H]1C[C@@]2(C(=O)OC)CCCCC=C2N(CCCCCCCC)C1=O,-1,4,-8,-3,.,.,
Nc1ccc2c3c(cccc13)C(=O)N(c1ccccc1)C2=O,174*,28*,38*,10,21,165*,BSA TAMRA ctr=43*;TCR-CD3 inh conf=34*;mABHD4 conf=33*
COC(=O)[C@]12C[C@H](CC(=O)NCc3ccc(C)o3)C(=O)N(CCC3=CCCCC3)C1=C[C@H](COCc1ccccc1)O[C@@H]2C,2,-2,1,5,.,.,
Cc1cccc(NC(=O)COC(=O)CC2CCCC2)c1C,2,7,-3,-1,3,.,
Cc1cc2cc(CNC(=O)c3ccc(S(=O)(=O)N4CCCC4)cc3)ccc2n1C,3,70*,39*,26*,25,.,BSA TAMRA ctr=3;TCR-CD3 inh conf=0;mABHD4 conf=11
Oc1ccccc1/C=N/n1c(COc2ccccc2)n[nH]c1=S,8,-4,-11,-4,4,.,
CN(C)CCCNC(=O)C[C@H]1C[C@H](C(=O)N2CCCCC2)[C@@]2(C)c3[nH]c4ccc(Cl)cc4c3CCN2C1=O,0,-4,1,-2,0,.,
Cc1cc2cc(CNC(=O)C(C)Oc3ccccc3)ccc2n1C (stereo unspecified),10,45*,34*,6,30,.,BSA TAMRA ctr=4;TCR-CD3 inh conf=4;mABHD4 conf=15
CCCCC1OC2(C)OC(=N)C1(C#N)C(C#N)(C#N)C2c1ccccc1 (stereo unspecified),18,20*,30*,38*,6,.,BSA TAMRA ctr=4;TCR-CD3 inh conf=6;mABHD4 conf=10;SIAE confirm=2
O=C(CN1C(=O)/C(=C/c2ccco2)SC1=S)NC1CCS(=O)(=O)C1 (stereo unspecified),44*,22*,26,6,11,24*,BSA TAMRA ctr=-7;TCR-CD3 inh conf=1
O=C(OC12CCCN(C1)/C(=C/c1cccnc1)C2)c1ccco1 (stereo unspecified),0,.,3,3,.,.,
CC(C)N(CCNC(=O)c1ccc(CS(=O)(=O)c2c(Cl)cccc2Cl)o1)Cc1ccccc1,1,8,-5,-3,-9,.,
COC(=O)c1cccc(-n2c(C)cc(O)cc2=O)c1,-4,8,4,2,.,.,
COc1ccc(C=NN(C)C(=O)Nc2cccc(Cl)c2)cc1OC,1,5,1,-6,.,.,
CC1=NN(c2cccc(C(=O)O)c2)C(=O)/C1=C\C=C\c1ccco1,27*,19*,40*,12,16,.,BSA TAMRA ctr=-10;TCR-CD3 inh conf=15;mABHD4 conf=57*
CC(C)(C)C(=O)Nc1c2c(nn1-c1cccc(Cl)c1)CS(=O)(=O)C2,3,2,4,-11,6,.,
C=CCN1C(C(=O)OCC)CSCCS1(=O)=O (stereo unspecified),0,1,-2,-7,.,.,
CCOC(=O)C(CNc1ccc(O)cc1)NC(=O)c1ccccc1 (stereo unspecified),21,65*,84*,91*,.,.,BSA TAMRA ctr=15;TCR-CD3 inh conf=8;mABHD4 conf=22;SIAE confirm=8
NN1C(=O)/C(=C\c2ccco2)SC1=S,43*,20*,42*,11,.,.,BSA TAMRA ctr=0;TCR-CD3 inh conf=6;mABHD4 conf=1
CN(C)c1ncc(C2=C(Cl)C(=O)C(N3CCCC3)=C(Cl)C2=O)s1,68*,22*,63*,25*,39*,.,BSA TAMRA ctr=-15;TCR-CD3 inh conf=7;mABHD4 conf=83*
